≈ marks a conversion by molar mass, not a printed value. Calls of active or inactive are those of the source. The calls are words filed in the database; no cut-off is given here.
Tests used:
[1] = system: Mycolicibacterium smegmatis; test: Antibacterial activity against Mycobacterium smegmatis after 72 hrs; type: functional
In short: (§1)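 Fast-growing mycobacteria obtained from NCTC; cultures grown on Columbia blood agar with 7% defibrinated horse blood at 37 °C for 72 h before MIC determination. Ethambutol and isoniazid served as positive controls.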

[2] = system: Mycolicibacterium fortuitum; test: Antibacterial activity against Mycobacterium fortuitum after 72 hrs; type: functional; in short: as §1
Mycolicibacterium phlei = test: Antibacterial activity against Mycobacterium phlei after 72 hrs; type: functional; in short: as §1
Staphylococcus aureus [3] = test: Antibacterial activity against Staphylococcus aureus EMRSA15 after 72 hrs; type: functional; conditions: EMRSA15, 72 h
In short: (§2)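 S. aureus strains tested in a MIC assay; norfloxacin and oxacillin used as positive controls.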

Staphylococcus aureus [4] = test: Antibacterial activity against tetracycline-effluxing Staphylococcus aureus XU212 after 72 hrs; type: functional; conditions: XU212, 72 h; in short: as §2
Staphylococcus aureus [5] = test: Antibacterial activity against Staphylococcus aureus SA1199B overexpressing NorA efflux pump after 72 hrs; type: functional
[6] = Cytotoxicity against human WI38 cells after 96 hrs by sulforhodamine B assay; type: cell-based; conditions: WI-38, 96 h
In short: (§3)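 SRB assay. Cells seeded at 4000/well in DMEM and allowed to attach overnight at 37 °C, 5% CO2. Exposed in quadruplicate to freshly made compound, 0.1–25 µM, for 96 h. Fixed with ice-cold 10% TCA for 30 min, stained with 0.4% SRB in 1% acetic acid for 15 min. Absorbance read at 540 nm as % of untreated control; IC50 derived from means.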

[7] = system: Mycolicibacterium smegmatis; test: Antibacterial activity against Mycobacterium smegmatis mc2 2700 after 72 hrs; type: functional; conditions: mc2 2700, 72 h
A549 = test: Cytotoxicity against human A549 cells after 96 hrs by sulforhodamine B assay; type: functional, cell-based; conditions: A549, 96 h; in short: as §3
MCF7 = test: Cytotoxicity against human MCF7 cells after 96 hrs by sulforhodamine B assay; type: functional, cell-based; conditions: MCF7, 96 h; in short: as §3
[8] = system: Mycobacterium tuberculosis; test: Antibacterial activity against Mycobacterium tuberculosis H37Rv ATCC 27294 assessed as decrease in viable bacterial counts at 0.01 to 5 ug/ml after 14 days by spot-culture growth inhibition assay; type: functional, organism-based
In short: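 Mid-exponential cultures (BCG rotated in 7H9/ADC/Tween 80; H37Rv standing in 7H9/OADC/Tween 80) diluted to 10³ cells/mL. 5 µL spotted onto 7H10 agar with 10% OADC containing compound at 0.01, 0.1, 0.5, 1 and 5 µg/mL. Incubated at 37 °C for 14 days. MIC taken as lowest concentration with no growth; no-compound well as growth control.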

Mus musculus [9] = test: Toxicity in C57BL/6 mouse assessed as lethality at 300 mg/kg administered as single dose via oral gavage for 3 days measured 3 days after final dose; type: organism-based; set-up: dose 300 mg/kg, route oral; conditions: in vivo, 72 h
In short: (§4)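 Female C57BL/6 mice, three per dose, got a single oral gavage dose of 30, 100 or 300 mg/kg. Observed at 4 and 6 h after dosing, then twice daily for 1 week. The tabulated data describe 3-day dosing.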

HT-29 = test: Cytotoxicity against human HT-29 cells after 96 hrs by sulforhodamine B assay; type: functional, cell-based; conditions: HT-29, 96 h; in short: as §3
[10] = system: Mycobacterium tuberculosis; test: Upregulation of Rv1335 RNA expression in Mycobacterium tuberculosis H37Rv ATCC 27294 at 2 to 10 ug/ml after 6 hrs by microarray analysis; type: functional, organism-based
In short: (§5)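 H37Rv grown in 7H9 with 0.2% glycerol, 0.5% BSA fraction V, 0.05% Tween 80, 0.08% NaCl and 0.2% glucose to OD650 0.3. Treated with 2, 5 or 10 µg/mL compound, or matching DMSO, for 6 h. RNA isolated, labelled cDNA hybridised to microarrays. Predictive genes found by class prediction analysis.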

[11] = system: Mycobacterium tuberculosis; test: Upregulation of Rv0331 RNA expression in Mycobacterium tuberculosis H37Rv ATCC 27294 at 2 to 10 ug/ml after 6 hrs by microarray analysis; type: functional, organism-based; in short: as §5
Mus musculus [12] = test: Toxicity in C57BL/6 mouse assessed as adverse effect at 30 mg/kg administered as single dose via oral gavage for 3 days measured after 3 days post final dose; type: organism-based; set-up: dose 30 mg/kg, route oral; conditions: in vivo, 72 h
[13] = system: Mycobacterium tuberculosis; test: Upregulation of Rv3463 RNA expression in Mycobacterium tuberculosis H37Rv ATCC 27294 at 2 to 10 ug/ml after 6 hrs by microarray analysis; type: functional, organism-based; in short: as §5
[14] = Toxicity in C57BL/6 mouse assessed as maximum tolerated dose administered as single dose via oral gavage for 3 days measured 6 hrs after final dose; type: organism-based; conditions: in vivo; in short: as §4
[15] = system: Mycobacterium tuberculosis; test: Antibacterial activity against Mycobacterium tuberculosis infected in GKO C57BL/6 mouse assessed as bacterial number in lung at 30 mg/kg/day administered 14 days postinfection via oral gavage for nine consecutive days measured on day 24 postinfection; type: functional
In short: (§6)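 Female GKO C57BL/6 mice, 8–10 weeks old, infected by low-dose aerosol with M. tuberculosis Erdman (50–100 CFU uptake confirmed day 1). Daily oral gavage in 0.5% methyl cellulose from day 14 for nine consecutive days; isoniazid given at 25 mg/kg/day. Five mice per group, with untreated and pretreatment controls. Lung and spleen CFU log-transformed; one-way ANOVA with Tukey test.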

[16] = system: Mycobacterium tuberculosis; test: Effect on trxC RNA expression in Mycobacterium tuberculosis H37Rv ATCC 27294 at 2 to 10 ug/ml after 6 hrs by microarray analysis; type: functional, organism-based; in short: as §5
Mus musculus [17] = test: Toxicity in C57BL/6 mouse assessed as lethality at 300 mg/kg administered as single dose via oral gavage for 3 days measured 2 days after final dose; type: organism-based; set-up: dose 300 mg/kg, route oral; conditions: in vivo, 48 h; in short: as §4
[18] = system: Mycobacterium tuberculosis; test: Upregulation of clpB RNA expression in Mycobacterium tuberculosis H37Rv ATCC 27294 at 2 to 10 ug/ml after 6 hrs by microarray analysis; type: functional, organism-based; in short: as §5
[19] = system: Mycobacterium tuberculosis; test: Antibacterial activity against Mycobacterium tuberculosis H37Rv ATCC 27294 assessed as decrease in viable bacterial counts at 1.25 ug/ml after 7 days by spot-culture growth inhibition assay; type: functional
[20] = system: Mycobacterium tuberculosis; test: Effect on trxB2 RNA expression in Mycobacterium tuberculosis H37Rv ATCC 27294 at 2 to 10 ug/ml after 6 hrs by microarray analysis; type: functional, organism-based; in short: as §5
[21] = Toxicity in C57BL/6 mouse assessed as maximum tolerated dose administered as single dose via oral gavage for 3 days measured 4 hrs after final dose; type: organism-based; conditions: in vivo; in short: as §4
[22] = system: Mycobacterium tuberculosis; test: Upregulation of hsp RNA expression in Mycobacterium tuberculosis H37Rv ATCC 27294 at 2 to 10 ug/ml after 6 hrs by microarray analysis; type: functional, organism-based; in short: as §5
[23] = system: Mycobacterium tuberculosis; test: Upregulation of Rv1334 RNA expression in Mycobacterium tuberculosis H37Rv ATCC 27294 at 2 to 10 ug/ml after 6 hrs by microarray analysis; type: functional, organism-based; in short: as §5
[24] = system: Mycobacterium tuberculosis; test: Upregulation of Rv3054c RNA expression in Mycobacterium tuberculosis H37Rv ATCC 27294 at 2 to 10 ug/ml after 6 hrs by microarray analysis; type: functional, organism-based; in short: as §5
[25] = system: Mycolicibacterium smegmatis; test: Inhibition of fatty acid biosynthesis in Mycobacterium smegmatis assessed as inhibition of [14C]acetate incorporation into soluble lipid at 30 ug/ml treated 2 hrs before [14C]acetate addition measured after 2 hrs of [14C]acetate infusion by whole-cell assay; type: functional, organism-based
In short: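 Replicating M. smegmatis whole cells exposed to compound at 30 µg/mL for 2 h, then [1-14C]acetate added for a further 2 h. Soluble lipids (mostly fatty acids) extracted and counts per minute compared with untreated control.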

[26] = system: Mycobacterium tuberculosis; test: Upregulation of sigH RNA expression in Mycobacterium tuberculosis H37Rv ATCC 27294 at 2 to 10 ug/ml after 6 hrs by microarray analysis; type: functional, organism-based; in short: as §5
[27] = system: Mycobacterium tuberculosis; test: Upregulation of dnaK RNA expression in Mycobacterium tuberculosis H37Rv ATCC 27294 at 2 to 10 ug/ml after 6 hrs by microarray analysis; type: functional, organism-based; in short: as §5
[28] = system: Mycobacterium tuberculosis; test: Antibacterial activity against Mycobacterium tuberculosis infected in GKO C57BL/6 mouse assessed as bacterial number in spleen at 30 mg/kg/day administered 14 days postinfection via oral gavage for nine consecutive days measured on day 24 postinfection; type: functional; in short: as §6
[29] = Toxicity in C57BL/6 mouse assessed as maximum tolerated dose administered as single dose via oral gavage for 3 days measured twice daily for 1 week after final dose; type: organism-based; conditions: in vivo; in short: as §4
[30] = system: Mycobacterium tuberculosis; test: Upregulation of dnaJ RNA expression in Mycobacterium tuberculosis H37Rv ATCC 27294 at 2 to 10 ug/ml after 6 hrs by microarray analysis; type: functional, organism-based; in short: as §5
Mus musculus [31] = test: Toxicity in C57BL/6 mouse assessed as transient lethargy at 100 mg/kg administered as single dose via oral gavage for 3 days measured 3 days after final dose; type: organism-based; set-up: dose 100 mg/kg, route oral; conditions: in vivo, 72 h

SMILES: CC[C@@H](CO)NCCN[C@@H](CC)CO [ETHAMBUTOL]
- MIC [1]: 32 µg/mL (≈ 157 µM)
- MIC [2]: 2 µg/mL (≈ 9.79 µM)
- MIC (Mycolicibacterium phlei): 2 µg/mL (≈ 9.79 µM)

SMILES: CSCSSc1cccc[n+]1[O-]
- MIC (Staphylococcus aureus [3]): 0.5 µg/mL (≈ 2.28 µM)
- MIC [1]: 4 µg/mL (≈ 18.2 µM)
- MIC (Staphylococcus aureus [4]): 1 µg/mL (≈ 4.56 µM)
- MIC (Staphylococcus aureus [5]): 1 µg/mL (≈ 4.56 µM)
- IC50 [6]: 890 nM
- MIC [2]: 8 µg/mL (≈ 36.5 µM)
- MIC [7]: 4 µg/mL (≈ 18.2 µM)
- MIC (Mycolicibacterium phlei): 2 µg/mL (≈ 9.12 µM)
- IC50 (A549): 780 nM
- IC50 (MCF7): 390 nM
- Activity [8]: Active

SMILES: CSSc1ccc2ccccc2n1
- MIC (Staphylococcus aureus [3]): 4 µg/mL (≈ 19.3 µM)
- MIC [1]: 8 µg/mL (≈ 38.6 µM)
- MIC (Staphylococcus aureus [4]): 4 µg/mL (≈ 19.3 µM)
- MIC (Staphylococcus aureus [5]): 4 µg/mL (≈ 19.3 µM)
- MIC [2]: 4 µg/mL (≈ 19.3 µM)
- MIC (Mycolicibacterium phlei): 8 µg/mL (≈ 38.6 µM)

SMILES: CSSc1cccc[n+]1[O-]
- Activity (Mus musculus [9]): Toxic
- IC50 (HT-29): 1840 nM
- Activity [10]: Active
- MIC (Staphylococcus aureus [3]): 0.5 µg/mL (≈ 2.89 µM)
- Activity [11]: Active
- Activity (Mus musculus [12]): Non-toxic
- Activity [13]: Active
- MTD at 6 h [14]: 30 mg/kg
- log10cfu [15]: 8.17
- MIC [1]: 8 µg/mL (≈ 46.2 µM)
- Activity [16]: Active
- Activity (Mus musculus [17]): Toxic
- Activity [18]: Active
- MIC (Staphylococcus aureus [4]): 1 µg/mL (≈ 5.77 µM)
- Activity [19]: 99%
- Activity [20]: Active
- MIC (Staphylococcus aureus [5]): 2 µg/mL (≈ 11.5 µM)
- MTD at 4 h [21]: 30 mg/kg
- Activity [22]: Active
- Activity [23]: Active
- IC50 [6]: 800 nM
- MIC [2]: 8 µg/mL (≈ 46.2 µM)
- Activity [24]: Active
- inhibition [25]: Active
- Activity [26]: Active
- Activity [27]: Active
- log10cfu [28]: 6.17
- MTD at 168 h [29]: 30 mg/kg
- MIC [7]: 8 µg/mL (≈ 46.2 µM)
- MIC (Mycolicibacterium phlei): 2 µg/mL (≈ 11.5 µM)
- IC50 (A549): 220 nM
- Activity [30]: Active
- Activity (Mus musculus [31]): Toxic
- IC50 (MCF7): 350 nM
- Activity [8]: Active

Reference: ChEMBL document CHEMBL1151981, “Bioactive pyridine-N-oxide disulfides from Allium stipitatum” (J Nat Prod, 2009)
